Source: PMC3644109 (Nature Communications, 2013)

How the values were obtained:
AtALMT9 [1] = target: T1, AtALMT9 (Arabidopsis thaliana, UniProt Q9LS46); assay: patch clamp of excised cytosolic-side-out vacuolar patches, chloride current; format: biochemical; settings: activator; 1 mM cytosolic; 100 mM chloride bath, pH 7.5
T1 sequence (Q9LS46 1-598): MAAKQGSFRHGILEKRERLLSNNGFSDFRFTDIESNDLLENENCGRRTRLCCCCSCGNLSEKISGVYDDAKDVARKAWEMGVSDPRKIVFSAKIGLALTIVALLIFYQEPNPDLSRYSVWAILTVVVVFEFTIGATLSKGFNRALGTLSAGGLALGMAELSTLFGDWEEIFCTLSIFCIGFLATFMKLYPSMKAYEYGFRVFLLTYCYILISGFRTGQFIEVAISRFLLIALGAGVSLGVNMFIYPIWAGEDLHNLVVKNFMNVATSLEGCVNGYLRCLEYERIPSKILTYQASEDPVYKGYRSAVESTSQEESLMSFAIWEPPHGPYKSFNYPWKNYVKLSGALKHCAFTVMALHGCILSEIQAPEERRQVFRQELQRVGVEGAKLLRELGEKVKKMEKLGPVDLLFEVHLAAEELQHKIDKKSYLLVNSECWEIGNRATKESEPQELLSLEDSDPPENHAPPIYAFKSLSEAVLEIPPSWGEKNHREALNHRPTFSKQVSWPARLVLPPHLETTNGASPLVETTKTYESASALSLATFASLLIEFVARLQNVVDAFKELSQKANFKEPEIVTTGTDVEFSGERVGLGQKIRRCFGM
In short: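 Vacuoles came from transiently transformed N. benthamiana leaves expressing the channel (2–3 days post-agroinfiltration) and were released from mesophyll protoplasts by EDTA and mild osmotic shock. Excised cytosolic-side-out patches (seal >2 GΩ) were held in symmetrical chloride: pipette 100 mM HCl pH 6, bath 100 mM HCl, 3 mM MgCl₂, 0.1 mM CaCl₂ pH 7.5. Test compound was perfused on the cytosolic side. Steady currents were compared at -120 mV, before versus after.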

AtALMT9 [2] = target: T1, AtALMT9; assay: patch clamp of excised cytosolic-side-out vacuolar patches, chloride current; format: biochemical; settings: activator, not permeant, -120 mV, chloride bath, pH 7.5
AtALMT9 [3] = target: T1, AtALMT9; assay: patch clamp of excised cytosolic-side-out vacuolar patches, Hill fit; format: cell-based
[4] = substrate: O=C(O)C[C@H](O)C(=O)O; assay: cells, lysate or membranes; settings: malate transport into vacuole

O=C(O)/C=C/C(=O)O [fumarate]
fold increase of chloride current at 1 mM (AtALMT9 [1]): 5.7±0.4 fold

O=C(O)c1cccc(C(=O)O)c1 [isophtalate]
fold increase of chloride current (AtALMT9 [2]): 2.1±0.1 fold

O=C(O)C[C@H](O)C(=O)O [malate]
EC50 (AtALMT9 [3]): 300 µM

O=C(O)CC(=O)C(=O)O [oxaloacetate]
fold increase of chloride current at 1 mM (AtALMT9 [1]): 2.0±0.2 fold

B1: AtALMT9 (Arabidopsis thaliana) (protein)
chain: MAAKQGSFRHGILEKRERLLSNNGFSDFRFTDIESNDLLENENCGRRTRLCCCCSCGNLSEKISGVYDDAKDVARKAWEMGVSDPRKIVFSAKIGLALTIVALLIFYQEPNPDLSRYSVWAILTVVVVFEFTIGATLSKGFNRALGTLSAGGLALGMAELSTLFGDWEEIFCTLSIFCIGFLATFMKLYPSMKAYEYGFRVFLLTYCYILISGFRTGQFIEVAISRFLLIALGAGVSLGVNMFIYPIWAGEDLHNLVVKNFMNVATSLEGCVNGYLRCLEYERIPSKILTYQASEDPVYKGYRSAVESTSQEESLMSFAIWEPPHGPYKSFNYPWKNYVKLSGALKHCAFTVMALHGCILSEIQAPEERRQVFRQELQRVGVEGAKLLRELGEKVKKMEKLGPVDLLFEVHLAAEELQHKIDKKSYLLVNSECWEIGNRATKESEPQELLSLEDSDPPENHAPPIYAFKSLSEAVLEIPPSWGEKNHREALNHRPTFSKQVSWPARLVLPPHLETTNGASPLVETTKTYESASALSLATFASLLIEFVARLQNVVDAFKELSQKANFKEPEIVTTGTDVEFSGERVGLGQKIRRCFGM
Km [4]: 27 mM
